Data as given in the RNAGym collection of RNA variant scans (doi:10.1126/science.aae0568).
This sample holds only a part of the variants without activity.

B1: tRNA (parent)
chain: GUUCCGUUGGCGUAAUGGUAACGCGUCUCCCUCCUAAGGAGAAGACUGCGGGUUCGAGUCCCGUACGGAACG

Variants of: B1
Test: yeast fitness relative to wild type (ratio to wild type); higher = fitter; tRNA-Arg(CCU), competitive growth, 37 C, YPD
Summary of the method: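 The tRNA-Arg(CCU) gene variants were made by chemical synthesis with a 3% per-site mutation rate at 69 sites and inserted at the native genomic locus of Saccharomyces cerevisiae. After pooling, the strains were competed in YPD at 37°C for 24 hours in six parallel replicates. Gene amplicons from the start population and each end population were read by 100-nucleotide paired-end sequencing, and Darwinian fitness relative to wild type was taken from genotype frequency changes. Genotypes needed ≥ 100 starting reads, and estimates < 0.5 were set to 0.5.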

First: GUUCUGUUGGCGUAAUGGUAACGCGUCUCCCUCCUAAGGAGAUGACUGCGGGUUCCAGUCCCGUACGUAACG [C5U A43U G56C G68U]
Second: GUUCUGUUGGCGUAAUGGUAACGCGUCUCCCUCCUAAGGAGAAGCCUGCGGGUUCGAGUCCCGUACGGAACG [C5U A45C]
The yeast fitness of the first is lower: 0.635 for the first, 1.06 for the second.

Going from GUUCUGUUGGCGUAAUGGUAACGCGUCUCCCUCCUAAGGAGAAGCCUGCGGGUUUGAGUCCCGUACGCAACG [C5U A45C C55U G68C] to GUUCUGUUGGCGUAAUGGUAACGCGUCUCCCUCCUAAGGAGAAGCCUGCGGGUUCGAGUCCAGUACGGAACG [C5U A45C C62A], the yeast fitness rises from 0.57 to 0.701.

Going from GUUCUGUUGGCGUAAUGGUAACGCGUCUCCCUCCUAAGGAGAAGCCUGCGGGUUCGAGUCCUGUACGGAACG [C5U A45C C62U] to GUUCUGUUGGCGUAAUGGUAACGCGUCUCCCUCCUAAGGAGAAGCCUGCGGGUUCGACUCCCGUACGGAACG [C5U A45C G58C], the yeast fitness rises from 0.768 to 0.977.

Compared with GUUCUGUUGGCGUAAUGGUAACGCGUCUCCCUCCUAAGGAGAAGCCUGCGGGGUCGAGUCCCGUACGGAACG [C5U A45C U53G], GUUCUGUUGGCGUAAUGGUAACGCGUCUCCCUCCUAAGGAGAAGGCUGGGGGUUCGAGCUCCGUACGGCACG [C5U A45G C49G U59C C60U A69C] is lower in yeast fitness: 0.574 for the first, at most 0.5 for the second.

Compared with GUUCUGUUGGCGUAAUGGUAACGCGUCUCCCUCCUAAGGAGAAGGCUGCGGGUUCGAGUCCCAUACGGAACG [C5U A45G G63A], GUUCUGUUGGCGUAAUGGUAACGCGUCUCCCUCCUAAGGAGAAGUCUGCGGGUUCAAGUCCCGUACGGAACG [C5U A45U G56A] is higher in yeast fitness: 0.708 for the first, 0.715 for the second.

Going from GUUCUGUUGGCGUAAUGGUAACGCGUCUCCCUCCUAAGGAGAAGUCUGCGGGUUCGAGUCCCGUACGCAACG [C5U A45U G68C] to GUUCUGUUGGCGUAAUGGUAACGCGUCUCCCUCCUAAGGAGAAGACUGCGGGUUCGCGUCCCGUACGGAACG [C5U A57C], the yeast fitness rises from 0.531 to 0.659.

First: GUUCUGUUGGCGUAAUGGUAACGCGUCUCCCUCCUAAGGAGAAGACUGCGGGUUCGCGUCCUGUACGGAACG [C5U A57C C62U]
Second: GUUCUGUUGGCGUAAUGGUAACGCGUCUCCCUCCUAAGGAGAAGACUGCGGGUUCGCCGCCCGUAUGGAACG [C5U A57C G58C U59G C66U]
The yeast fitness of the first is higher: 0.54 for the first, at most 0.5 for the second.

Going from GUUCUGUUGGCGUAAUGGUAACGCGUCUCCCUCCUAAGGAGAAGACUGCGGGUUCGGGUCCCGUACGGAACG [C5U A57G] to GUUCUGUUGGCGUAAUGGUAACGCGUCUCCCUCCUAAGGAGAAGACUGCGGGUUCGGGUCCCGUAUGGAACG [C5U A57G C66U], the yeast fitness falls from 0.807 to 0.655.

Compared with GUUCUGUUGGCGUAAUGGUAACGCGUCUCCCUCCUAAGGAGAAGACUGCGGGUUCGAGUCCCGUCCCGAACG [C5U A65C G67C], GUUCUGUUGGCGUAAUGGUAACGCGUCUCCCUCCUAAGGAGAAGACUGCGGGUUCGAGUCCCGUGCGGAACG [C5U A65G] is higher in yeast fitness: 0.566 for the first, 0.94 for the second.

Going from GUUCUGUUGGCGUAAUGGUAACGCGUCUCCCUCCUAAGGAGAAGACUGCGGGUUCGAGUCCCGUUCGGUACG [C5U A65U A69U] to GUUCUGUUGGCGUAAUGGUAACGCGUCUCCCUCCUAAGGAGAAGACUGCGGGUUCGAGUCCCGUUCGCAACG [C5U A65U G68C], the yeast fitness falls from 0.623 to 0.541.

Going from GUUCUGUUGGCGUAAUGGUAACGCGUCUCCCUCCUAAGGAGAAGACUGCGGGUUCGAGUCCCGUACGGUACG [C5U A69U] to GUUCUGUUGGCGUAAUGGUAACGCGUCUCCCUCCUAAGGAGAAGACUGCGGGUUCGAGUCCCGUACGGACCG [C5U A70C], the yeast fitness rises from 0.972 to 1.06.

GUUCUGUUGGAGUGAUGGUAACGCGUCUCCCUCCUAAGGAGAAGACUGCGGGUUCGAGUCCCGUACGGAACG [C5U C11A A14G] and GUUCUGUUGGAGUGAUGGUAACGCGUCUCCCUCCUAAGGAGGAGACUGCGGGUUUGAGUCCCGUUCGGAACG [C5U C11A A14G A42G C55U A65U] cannot be ordered by yeast fitness: at most 0.5 for the first, at most 0.5 for the second.

GUUCUGUUGGAGUAAUGGUACCGCGUGUCCCUCCUAAGGAGAAGACUGCGGGUUCGAGUCCCGUACGCAACG [C5U C11A A21C C27G G68C] and GUUCUGUUGGAGUAAUGGUAGCGCGUCUCCCUCCUAAGGUGAAGACUGCGGGUUCGAGUCCCGUACGCAACG [C5U C11A A21G A40U G68C] cannot be ordered by yeast fitness: at most 0.5 for the first, at most 0.5 for the second.

GUUCUGUUGGAGUAAUGGUAACGCGUCUCCCUCCUAAGGGGAAGACUGCGGGUUAGAGUCCCGUAAGGAACG [C5U C11A A40G C55A C66A] and GUUCUGUUGGAGUAAUGGUAACGCGUCUCCCUCCUAAGGAGAAGACUGCGGGUUCGAGUCCCGUACGGUACG [C5U C11A A69U] cannot be ordered by yeast fitness: at most 0.5 for the first, at most 0.5 for the second.

GUUCUGUUGGAGUAAUGGUAACGGGUGUCCCUCCUUACGAGAAGACUGCGGGUUCGAGUCCCGUACGGAACG [C5U C11A C24G C27G A36U G38C] and GUUCUGUUGGAGUAAUGGUAACGGGUGUCCCUCCUUACGAGAAGACUGCGGGUUCGAGUCCCGUACCGAACG [C5U C11A C24G C27G A36U G38C G67C] cannot be ordered by yeast fitness: at most 0.5 for the first, at most 0.5 for the second.

GUUCUGUUGGAGUAAUGGUAACGCGUCUCCCUCCUAAGGAGAACACUGCGGGUUCGAGUCCCGUACGGAACG [C5U C11A G44C] and GUUCUGUUGGAGCAAUGGUAACGGGUCUCGCUCCUAAGGAGAAGACUGCGGGUUCGAGUUCCGUACGGUACG [C5U C11A U13C C24G C30G C60U A69U] cannot be ordered by yeast fitness: at most 0.5 for the first, at most 0.5 for the second.

GUUCUGUUGGAGUAAUGGUAACGCGACUUAUUCCUAAGGAGAAGACUGCGGGUUCGAGUCCCGUACGGAACG [C5U C11A U26A C29U C30A C31U] and GUUCUGUUGGAGUAAUGGUAACGCGUCGCCCUCCUAAGGAGAACACUGCGGGUUCGAGUCCCGUACGGAACG [C5U C11A U28G G44C] cannot be ordered by yeast fitness: at most 0.5 for the first, at most 0.5 for the second.

First: GUUCUGUUGGAGUAAUGGUAACGCGUCUCCCUCCUAAGGAGAAGACUGCGGGUCCGAGUCCCAUACGGAACG [C5U C11A U54C G63A]
Second: GUUCUGUUGGGGUAAUGGUAACGCGUCUCCCUCCUAAGGAGAAGACUGCGGGUUCGAGUCCCGUACGGAACG [C5U C11G]
The yeast fitness of the first is lower: at most 0.5 for the first, 0.597 for the second.

Compared with GUUCUGUUGGGGUAAUGGUAACGGGUCUCCCUCCUAAGGAGAAGACUGCGGGUUCGAGUCCCGUACGGAACG [C5U C11G C24G], GUUCUGUUGGGGUAAUGGUAACGUGUCUCCCUCCUAAGGAGCAGACUGCGGGUUCGAGUCCCGUACGGAACG [C5U C11G C24U A42C] is higher in yeast fitness: at most 0.5 for the first, 0.552 for the second.
